{"data": "Assay results collected from several papers", "organism": "Bacillus subtilis", "note": "Protocols differ between the studies behind these lines."}
{"Structure (SMILES)": "CCCCCCCCCCCC(=O)OC[C@H]1O[C@@H](n2cc(C)c(=O)[nH]c2=O)C[C@@H]1OC(=O)c1ccc(C(C)(C)C)cc1", "test": "microbial killing, broth dilution", "measurement": "MBC", "result": "16 µg/mL"}
{"Structure (SMILES)": "CCCCCCCCCCCCCCCc1cc(O)cc(O)c1", "test": "microbial growth", "measurement": "IC50", "result": "26.7 µM"}
{"Structure (SMILES)": "CC1C(=NOCc2cc(-c3ccc(Cl)cc3)no2)CC(c2ccccc2)OC1c1ccccc1 (stereo not shown)", "test": "microbial growth, broth dilution", "test system": "MTCC121", "setting": "24 h", "measurement": "MIC", "result": "12.5 µg/mL"}
{"Structure (SMILES)": "O=C(CCCCC1CCCCC1)NP(=O)(O)O", "test": "microbial growth", "test system": "ATCC23857", "measurement": "MIC", "result": "> 200 µg/mL"}
{"Structure (SMILES)": "CC(C)CCCCCCCCCCCCc1cc(O)cc(O)c1", "test": "microbial growth", "measurement": "IC50", "result": "54.6 µM"}
{"Structure (SMILES)": "CCC1C(=NOCc2cc(-c3ccc(Cl)cc3)no2)CC(c2ccccc2)OC1c1ccccc1 (stereo not shown)", "test": "microbial growth, broth dilution", "test system": "MTCC121", "setting": "24 h", "measurement": "MIC", "result": "12.5 µg/mL"}
{"Structure (SMILES)": "CCC(CCCCCCCCCCc1cc(O)cc(O)c1)C(C)C (stereo not shown)", "test": "microbial growth", "measurement": "IC50", "result": "3.44 µM"}
{"Structure (SMILES)": "CCCCCCCCCCCCCCCC(=O)CP(=O)(O)O", "test": "microbial growth", "test system": "ATCC23857", "measurement": "MIC", "result": "25 µg/mL"}
{"Structure (SMILES)": "CC1(C)S[C@@H]2[C@H](NC(=O)[C@H](N)c3ccccc3)C(=O)N2[C@H]1C(=O)O", "test": "microbial growth, well diffusion", "test system": "ATCC6633", "setting": "60000 µg/mL", "measurement": "inhibition zone", "result": "31 mm"}
{"Structure (SMILES)": "CCCCCCCCCCCC(=O)OC[C@H]1O[C@@H](n2cc(C)c(=O)[nH]c2=O)C[C@@H]1O", "test": "microbial killing, broth dilution", "measurement": "MBC", "result": "16 µg/mL"}
{"Structure (SMILES)": "CCCCCCCC/C=C\\CCCCCCCC(=O)C(F)(F)P(=O)(O)O", "test": "microbial growth", "test system": "ATCC23857", "measurement": "MIC", "result": "> 200 µg/mL"}
{"Structure (SMILES)": "O=C(O)c1cn(C2CC2)c2cc(N3CCNCC3)c(F)cc2c1=O", "test": "microbial killing", "measurement": "MBC", "result": "19 µM"}
{"Structure (SMILES)": "CCCCCCCCCCCCCCCC(=O)NS(=O)(=O)Oc1ccc(OC)cc1", "test": "microbial growth", "test system": "ATCC23857", "measurement": "MIC", "result": "3.12 µg/mL"}
{"Structure (SMILES)": "Cc1c(NN=C(C#N)C2=NC(=O)CS2)c(=O)n(-c2ccccc2)n1C", "test": "microbial killing, broth dilution", "measurement": "MBC", "result": "2 µg/mL"}
{"Structure (SMILES)": "CCCCCCCCCCCC(=O)NP(=O)(O)O", "test": "microbial growth", "test system": "ATCC23857", "measurement": "MIC", "result": "> 200 µg/mL"}
{"Structure (SMILES)": "CC(C)CCCCCCCCCCCCCCCc1cc(O)cc(O)c1", "test": "microbial growth", "measurement": "IC50", "result": "14.5 µM"}
